Structures are written as SMILES. Calls of active or inactive are those of the source.

Data on nine molecules can be found in ChEMBL document CHEMBL2086384, “Chiral cyclohexane 1,3-diones as inhibitors of mutant SOD1-dependent protein aggregation for the treatment of ALS” (ACS Med Chem Lett, 2012).

In data set [1] the test system is Cerebral cortex neuron. The experiment in a line: Inhibition of SOD1 G93A mutant-induced protein aggregation in MG132-treated rat primary cortical neurons assessed as decrease in cell death up to 100 uM incubated for 24 hrs prior to MG132 treatment measured after 48 hrs by Calcein-AM staining method. The data set is classed as cell-based.
A short description of data set [2]: Inhibition of SOD1 G93A mutant-induced protein aggregation in MG132-treated rat PC12 cells assessed as decrease in cell death incubated for 24 hrs prior to MG132 treatment measured after 48 hrs by Calcein-AM staining method. It counts as cell-based. The following applies: PC-12.
Another data set has as its system Caco-2. As to the kind of experiment: Efflux ratio of apparent permeability from basal to apical to apical to basal side of human Caco2 cells at 50 uM after 2 hrs. To be noted: caco-2, 2 h. The data set is classed as ADME, cell-based. On the technique in general: Passage across Caco-2 layers is used to estimate intestinal permeability.
Data set [3] can be described thus: Intrinsic clearance in human liver microsomes at 1 uM after 1 hr in absence of NADPH. It counts as ADME, Microsome. The following applies: read-out: CLH. Summed up: (§1)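 Human or mouse liver microsomes; test compound at 1 μM, incubated at 37 °C for 1 h with and without NADPH. Intrinsic clearance given in mL/min/kg and half-life in min.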
Data set [4] in a line: Apparent permeability of the compound from apical to basal side of human Caco2 cells at 50 uM after 2 hrs. The data set is classed as ADME, cell-based. The following applies: Caco-2.
Data set [5] has as its system Liver microsomes. As to the kind of experiment: Half life in human liver microsomes at 1 uM after 1 hr in presence of NADPH. It counts as ADME, Microsome. In a few lines: as §1
The nature of data set [6]: Aqueous solubility of the compound in DMSO after 1 hr by spectrophotometry. The data set is classed as physicochemical. Summed up: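 Aqueous solubility: DMSO stock diluted into PBS to a final 1% DMSO. The limit was taken as the highest concentration showing no precipitation.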
Data set [7] in a line: Apparent permeability of the compound from basal to apical side of human Caco2 cells at 50 uM after 2 hrs. It counts as ADME, cell-based. The following applies: Caco-2.
The subject of data set [8] is Liver microsomes. The experiment in a line: Half life in human liver microsomes at 1 uM after 1 hr in absence of NADPH. The data set is classed as ADME, Microsome. Summed up:
as §1

In data set [9] the test system is Liver. As to the kind of experiment: Half life in mouse liver microsomes at 1 uM after 1 hr in absence of NADPH. It counts as ADME, Microsome. Summed up:
as §1
(Liver microsomes are vesicles of endoplasmic reticulum, rich in cytochrome P450 enzymes.)

Data set [10] relates to Liver. The experiment in a line: Half life in mouse liver microsomes at 1 uM after 1 hr in presence of NADPH. It counts as ADME, Microsome. In a few lines:
as §1

Data set [11] is described as follows: Half life in plasma. The data set is classed as ADME, cell-free.
For data set [12], the system named is Mus musculus. As to the kind of experiment: Increase in life span of transgenic mouse expressing human SOD1 G93A mutant at 22 mg/kg. It counts as functional.
Data set [13] deals with Cerebral cortex neuron. The experiment in a line: Inhibition of SOD1 G93A mutant-induced protein aggregation in MG132-treated rat primary cortical neurons assessed as decrease in cell death at 10 uM incubated for 24 hrs prior to MG132 treatment measured after 48 hrs by Calcein-AM staining method. The data set is classed as cell-based.
The nature of data set [14]: Toxicity in mouse administered BID. It counts as organism-based. To be noted: in vivo. In a few lines: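 Tolerable dose range found in wild-type mice by escalating the dose given b.i.d.; maximum tolerated dose taken as the read-out.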
Data set [15] can be described thus: Half life in blood at 500 mg/kg, ip. Details: dose 500 mg/kg, route intraperitoneal. The data set is classed as ADME, organism-based. In a few lines:
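Compound given i.p. at 500 mg/kg. Concentrations were measured in blood, with brain levels sampled in the same study. The half-life was taken from the blood time course.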

In data set [16] the test system is Mus musculus. The experiment in a line: Increase in life span of transgenic mouse expressing human SOD1 G93A mutant assessed as survival at 30 mg/kg administered QD until death (reference value: 125.7+/-4.3 days). The data set is classed as functional. Summed up: (§2)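 Transgenic mice expressing human G93A mutant SOD1, cohorts matched for age (±3 days) and "f" generation, drawn from multiple litters. Dosed 10, 20 or 30 mg/kg once daily from 6 weeks of age until end of life; untreated G93A mice served as controls. Survival read out by Kaplan-Meier plot and reported as mean ± value in days, with p values.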

Data set [17] has as its system Mus musculus. As to the kind of experiment: Increase in life span of transgenic mouse expressing human SOD1 G93A mutant assessed as survival at 10 mg/kg administered QD until death (reference value: 125.7+/-4.3 days). It counts as functional. Summed up:
as §2

Data set [18] deals with Cerebral cortex neuron. The experiment in a line: Inhibition of SOD1 G93A mutant-induced protein aggregation in MG132-treated rat primary cortical neurons assessed as decrease in cell death at 3 uM incubated for 24 hrs prior to MG132 treatment measured after 48 hrs by Calcein-AM staining method. The data set is classed as cell-based.
A short description of data set [19]: Drug uptake in brain at 500 mg/kg, ip. The data set is classed as ADME, organism-based. The arrangement: dose 500 mg/kg, route intraperitoneal. To be noted: in vivo, read-out: Drug uptake. Summed up:
(§3)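 Single i.p. dose of 500 mg/kg in mice. Blood and brain levels were sampled over time to find the maximum level and Tmax.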

Data set [20] is described as follows: Drug uptake in blood at 500 mg/kg, ip at 12 hrs. It counts as ADME, organism-based. Details: dose 500 mg/kg, route intraperitoneal. To be noted: read-out: Drug uptake. Summed up:
as §3

Data set [21] in a line: Tmax in brain at 500 mg/kg, ip. It counts as ADME, organism-based. Details: dose 500 mg/kg, route intraperitoneal. In a few lines:
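Compound given as a single intraperitoneal dose of 500 mg/kg. Levels were followed over time in both blood and brain. Tmax is the time at which the brain concentration peaked.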

The test system of data set [22] is Liver microsomes. As to the kind of experiment: Drug metabolism in rat liver microsomes at 10 uM after 1 hr by LC-PDA-MS/MS analysis. The data set is classed as ADME, Microsome.
The test system of data set [23] is Mus musculus. As to the kind of experiment: Increase in life span of transgenic mouse expressing human SOD1 G93A mutant at 20 mg/kg administered QD until death relative to untreated-control. The data set is classed as functional. In a few lines: as §2

For orientation: inhibition means the change of the read-out against control, counted positive when it falls. What is called EC50 is the midpoint of the concentration-response curve. For `C[C@@H](Oc1cc(C(F)(F)F)cc(C(F)(F)F)c1)C1CC(=O)CC(=O)C1`, the inhibition entry in the data set with Cerebral cortex neuron [1] was “Active”. Also, in data set [2], the half-maximal effective concentration (EC50) was 1.3 µM.
The matching figures for `O=C1CC(=O)CC([C@H]2C[C@@H]2c2cc(C(F)(F)F)cc(C(F)(F)F)c2)C1`: “Active” and 1.39 µM.
As a reminder, the Papp A→B is the apparent permeability from the apical to the basolateral side of a cell layer. What is called Papp B→A is the apparent permeability from the basolateral to the apical side of a cell layer. In the case of `O=C1CC(=O)CC([C@@H]2C[C@H]2c2cc(C(F)(F)F)cc(C(F)(F)F)c2)C1`, the Ratio in the data set on Caco-2 stood at 0.1. For the same molecule, the CLint scaled at 1 µM in data set [3] turned out to be 12 mL/min/kg. In addition, the Papp A→B at 2 h, 50 µM in data set [4] turned out to be 21.7 ×10⁻⁶ cm/s. Also, the t1/2 is 0.817 h with Liver microsomes [5]; more than 3 h in the data set on Liver microsomes [8]; 0.617 h in the data set on Liver [9]; 0.467 h with Liver [10]; 1.18 h in data set [11]. Further, in data set [6], the solubility entry was “>= 100 uM”. Moreover, the Papp B→A at 2 h, 50 µM in data set [7] amounted to 1.1 ×10⁻⁶ cm/s. In addition, the inhibition result with Cerebral cortex neuron [1] was “Active”. Also, in data set [2], the concentration giving a half-maximal response (EC50) is 0.8 µM.
`Nc1nc2ccc(OC(F)(F)F)cc2s1` [RILUZOLE] showed a survival at 22 mg/kg with Mus musculus [12] of 10%.
On to `O=c1cc(COc2cc(Cl)cc(Cl)c2)[nH][nH]1`, for which the inhibition entry in the data set on Cerebral cortex neuron [13] was “Active”.
Turning to `O=C1CC(=O)CC(C2CC2c2cc(C(F)(F)F)cc(C(F)(F)F)c2)C1` (racemic), the inhibition entry with Cerebral cortex neuron [1] was “Active”. Besides, the EC50 in data set [2] was 1 µM.
The matching figures for `CC(Oc1cc(C(F)(F)F)cc(C(F)(F)F)c1)C1CC(=O)CC(=O)C1` (racemic): “Active” and 0.7 µM.
On the same counts, the results for `O=C1CC(=O)CC(c2cc(C(F)(F)F)cc(C(F)(F)F)c2)C1` are “inactive” and 0.7 µM.
The half-life is the time needed for the level to fall by half in the phase considered. Low readings indicate fast loss, high ones slow loss. By Tmax is commonly meant the time from dosing to the highest level. As to `C[C@H](Oc1cc(C(F)(F)F)cc(C(F)(F)F)c1)C1CC(=O)CC(=O)C1`, the Ratio in the data set on Caco-2 was determined as 0.1. The molecule also came in with an MTD in data set [14] of 1280 mg/kg. Moreover, the half-life in [15] is 12 h. In data set [3], the CLint scaled at 1 µM came out at 10 mL/min/kg. In [4], the apical-to-basolateral permeability (Papp A→B) at 2 h, 50 µM was found to be 24.1 ×10⁻⁶ cm/s. For the same molecule, the Survival in the data set on Mus musculus [16] is 127.9 days; in the data set on Mus musculus [17], 139.2 days. Moreover, in the data set on Cerebral cortex neuron [18], the inhibition was more than 90%. Further, the solubility result in data set [6] is recorded as “>= 100 uM”. In addition, the basolateral-to-apical permeability (Papp B→A) at 2 h, 50 µM in [7] is 1.5 ×10⁻⁶ cm/s. For the same molecule, in the data set with Cerebral cortex neuron [1], the inhibition result was “Active”. Further, the t1/2 in the data set with Liver microsomes [8] is more than 3 h; in the data set on Liver [9], 0.867 h; in the data set on Liver [10], 0.867 h; in data set [11], more than 1 h. For the same molecule, the concentration in data set [19] was found to be 8.3 µM. In addition, the concentration at 12 h in data set [20] amounted to 245 µM. In addition, the time of peak concentration (Tmax) in data set [21] was 12 h. Also, in data set [2], the EC50 was 0.3 µM. In addition, in the data set with Liver microsomes [22], the Drug metabolism entry is given as “Active”. In the data set with Mus musculus [23], this molecule had a survival at 20 mg/kg of 13%.
